Bioassay records: PubChem BioAssay, several laboratories
An excerpt weighted towards active compounds, which were near 9.6% of everything screened.
Lmaj promast = Leishmania major promastigote growth inhibition. hit rate 9% among 200,000. inhibition, % at 10 µM. AID 1063. Leishmania major promastigotes, resazurin fluorescence viability; in the data active = inhibition above about 50%;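 note: promastigotes grown with compound for 44 hours at 28 °C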
APP transl inh = APP translation inhibition. SH-SY5Y APP 5'UTR-luciferase reporter, luminescence. inhibition, % at 2 µM. hit rate 0.82% among 190,000. AID 1285;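 active = inhibition above a set limit, derived from the sample mean plus 3 SD, cut at about 45% in these data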
BaF3 parental = reduces parental Ba/F3 cell viability, JAK2V617F counter-screen. CellTiter-Glo ATP luminescence. inhibition, % at 5.6 µM. hit rate 1.1% among 220,000;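 active = inhibition above a per-campaign cutoff, the mean inhibition of all tested compounds plus 3 SD, cut at about 27% in these data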
b-catenin transl = beta-catenin nuclear translocation modulation | HeLa beta-catenin nuclear translocation, immunofluorescence imaging | nuclear translocation activity, % at 5 µM | hit rate 0.3% among 190,000;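 active = nuclear translocation activity above 50% at 5 µM, with a well cell count of 50 or more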;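 note: per-cell ratio of nuclear to cytoplasmic median beta-catenin stain intensity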
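Technique: fluorescence imaging of beta-catenin antibody stain plus DAPI / Material: human HeLa cell line / Incubation: compound treatment 24 h, 37°C, 5% CO2 / Read-out basis: % activation of per-cell nuclear versus cytoplasmic median beta-catenin signal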
MT stabilizer = stabilizes microtubules in HeLa cells; HeLa tubulin immunostaining HCS, 24 h; share of cells brighter than vehicle mean+2SD; % tubulin-high responders, % at 10 µM; hit rate 0.83% among 200,000; AID 2205;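 active = plate Z-score above 3 for both tubulin-high and condensed-nucleus cell shares, with cell loss under 80%, at 10 µM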;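 note: anti alpha tubulin signal scored within the nucleus-defined area of each cell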
Ba/F3 V617F tox = lowers viability of Ba/F3 cells expressing EpoR and JAK2V617F; ATP luminescence; inhibition, % at 5.6 µM; hit rate 1.1% among 220,000; AID 1446;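 active = inhibition above the campaign mean plus 3 SD over all tested compounds, cut at about 24% in these data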;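 note: cytokine-independent growth of Ba/F3 cells driven by EpoR plus mutant JAK2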
Hits are given with their value; 0 = inactive; - = no result shown.

SMILES | Lmaj promast | APP transl inh | BaF3 parental | b-catenin transl | MT stabilizer | Ba/F3 V617F tox
CCOC(=O)N/N=C/c1ccc(N(CC)CC)cc1O | 0 | 0 | 0 | 0 | 16.5 | 0
Cc1ccccc1NC(=S)NCCc1ccccc1 | 0 | 0 | 0 | 0 | 0 | 0
Cc1ccc(/C=C2/SC(=S)N(CCCC(=O)Nc3ccc(O)cc3)C2=O)cc1 | 0 | 63 | 0 | 0 | 0 | 0
Cc1ccc(O)c(-c2cc(-c3ccccc3[N+](=O)[O-])[nH]n2)c1 | 57 | 0 | 0 | 0 | 0 | 0
OCCCc1nc2ccccc2n1CCOc1ccccc1 | 0 | 0 | 0 | 0 | 0 | 0
NC(=O)c1c(NC(=O)C2c3ccccc3Oc3ccccc32)sc2c1CCCCC2 | 0 | 0 | 0 | 0 | 0 | 0
Nc1nc(Sc2c([N+](=O)[O-])cc(C(F)(F)F)cc2[N+](=O)[O-])n[nH]1 | - | - | 0 | 0 | - | 0
CCN(CC)c1ccc(/C=N/NC(=O)CCC(=O)NCc2ccccc2)c(O)c1 | 97.6 | 52.4 | 0 | 0 | 0 | 0
CCOC(=O)c1c(NC(C)=O)sc2c(O)c(Br)cc(Br)c12 | 0 | 0 | 0 | 0 | 0 | 0
O=C1O/C(=C/c2ccccc2)c2ccccc21 | 0 | 0 | 0 | 0 | 0 | 0
S=c1[nH]nc(-c2ccccn2)n1/N=C/c1ccc(-c2ccccc2Br)o1 | 0 | 0 | 0 | 0 | 0 | 0
COc1ccc(C(NC(C)=O)c2ccc3cccnc3c2O)c(OC)c1 (centres undefined) | - | - | - | 0 | - | -
COc1ccc(-c2c(C)sc(NC(=O)c3ccnn3C)c2C#N)cc1 | 0 | 0 | 0 | 0 | 0 | 0
Cc1ccc(N2C(=O)CS/C2=N\C(=S)Nc2ccccc2)cc1 | - | - | 0 | 0 | - | 0
CCOc1ccc(S(=O)(=O)NCc2ccncc2)cc1 | 0 | 0 | 60.9 | 0 | 0 | 65.0
CCOC(=O)C1=C(C)N(c2ccccc2)C(=O)NC1c1cccc([N+](=O)[O-])c1 (centres undefined) | 95 | 0 | 0 | 0 | 0 | 0
N#CC(c1cccc(C(F)(F)F)c1)(c1ncc(C(F)(F)F)cc1Cl)N1CCOCC1 (centres undefined) | 96 | 0 | 0 | - | 0 | 0
CS(=O)(=O)NCc1nnc(SCc2ccc(C(F)(F)F)cc2)o1 | - | - | 0 | 0 | - | 0
CCN(C(=O)COC(=O)c1cc(-c2ccc3cc(OC)ccc3c2)nc2ccccc12)C1CCS(=O)(=O)C1 (centres undefined) | 98 | 0 | 0 | 0 | 0 | 0
COc1ccc(C=O)cc1OS(=O)(=O)c1ccc(NC(C)=O)cc1 | 0 | 0 | 0 | 0 | 0 | 0
CC(C)(C)NC(=O)C(c1ccc(O)cc1)N(C(=O)CCC(=O)Nc1nccs1)c1ccc(F)cc1 (centres undefined) | 0 | 0 | 0 | 0 | 0 | 0
COc1cc(CNc2ccc(S(N)(=O)=O)cc2)ccc1OCC(=O)NC1CCCCC1 | 0 | 0 | 0 | 0 | 0 | 0
CCCc1cc(=O)oc2c(CN3CCOCC3)c(O)ccc12 | 0 | 0 | 0 | 0 | 0 | 0
Cc1ccc(C2=NC3(CCCC3)N=C2SCC(=O)Nc2ccc3c(c2)OCCO3)cc1 | 73 | 0 | 0 | 0 | 0 | 0
CC(C)OCCCNC(=O)C1CCN(S(=O)(=O)N2CCCC2)CC1 | 0 | 0 | 0 | 0 | 0 | 0
SMILES | Lmaj promast | APP transl inh | BaF3 parental | b-catenin transl | MT stabilizer | Ba/F3 V617F tox
O=C(NCCCN1CCCCCC1)c1ccc2c(Cl)c3c(nc2c1)CCCC3 | 73 | 0 | 0 | 0 | 0 | 0
Cc1nn(C)c(C(=O)NCc2ccc(Cl)cc2)c1Cl | 0 | 0 | 34 | 0 | 0 | 0
Nc1cc(F)ccc1N1CCCCCC1 | 0 | 0 | 57 | 0 | 0 | 39
CN1C/C(=C/c2cccnc2)C(=O)/C(=C/c2cccnc2)C1 | 100 | 89 | 0 | 0 | 53 | 0
CCOc1ccc2nc(Nc3nc(CSc4nnnn4-c4ccccc4)cc(=O)[nH]3)nc(C)c2c1 | 50 | - | 0 | 0 | 0 | 0
O=C(CN(C(=O)CCC(=O)Nc1nccs1)c1ccc(F)cc1)NCc1ccco1 | 0 | 0 | 0 | 0 | 0 | 0
Cc1cc(Cl)ccc1OCCCC(=O)N1CCCCC1 | 0 | 0 | 0 | - | 0 | 0
CCN1CCN(CCOc2ccc(Br)cc2C)CC1 | 93 | 0 | 0 | 0 | 0 | 0
CCCN1C(=O)C(O)(C2CC(=O)CC(C)(C)O2)c2ccccc21 (centres undefined) | 0 | 0 | 0 | 0 | 0 | 0
O=C(CCn1c(=O)sc2ccccc21)NCc1ccc2c(c1)OCO2 | 0 | 0 | 0 | 0 | 0 | 0
Fc1ccccc1C(c1nnnn1C1CCCC1)N1CCN(Cc2ccccc2)CC1 (centres undefined) | 61.4 | 0 | 0 | 0 | 0 | 0
OC(COCc1ccccc1)CN1CCN(c2ccccc2)CC1 (centres undefined) | 90.3 | 0 | 0 | 0 | 0 | 0
Cc1cc2oc(=O)cc(Cn3ncc(Cl)c(Cl)c3=O)c2cc1Cl | 100 | 88 | 0 | 0 | 0 | 0
COc1cc(/C=N/NC(=O)CN2CCCCC2)ccc1OCc1ccccc1 | 95 | 0 | 0 | 0 | 0 | 0
CC1CCCCC1NS(=O)(=O)c1ccc(S(=O)(=O)NCc2ccncc2)cc1 (centres undefined) | 0 | 0 | 46.8 | 0 | 0 | 41.7
Fc1ccc(NC(=S)NC2CC3CCC(C2)N3Cc2ccco2)cc1 (centres undefined) | 82 | 0 | 0 | 0 | 0 | 0
COc1ccc(N=C2SC(C(=O)Nc3ccc(OC)cc3)CC(=O)N2CCN2CCOCC2)cc1 (centres undefined) | 58 | 0 | 0 | - | 0 | 0
Cc1ccc(S(=O)(=O)N(CC(O)CN(C)C)c2ccccc2)cc1 (centres undefined) | 0 | 0 | 0 | 0 | 0 | 0
CCc1nc(C)cn1S(=O)(=O)c1cc(C)c(OC)c(C)c1C | 93 | 0 | 0 | - | 0 | 0
O=C(Nc1nc(-c2ccccc2)cs1)c1ccccc1NS(=O)(=O)c1ccc(F)cc1 | 0 | 0 | 45.9 | 0 | 0 | 0
CC(=O)OC1CC[C@@]2(C)C(CCC3C2CC(=O)[C@@]2(C)C3CC3CC(C)=CC(=O)C32)C1 (some centres undefined) | - | - | 0 | 0 | - | 0
CC(C)c1ccc(CN2CC(C(=O)Nc3ccccc3)CC2=O)cc1 (centres undefined) | 62 | 0 | 0 | 0 | 0 | 0
CCOc1ccc(OCCCCNCCN)cc1 | 85.7 | 0 | 0 | 0 | 0 | 0
CC(=O)N(CCCc1ccc(C(C)(C)C)cc1)CCCN(C)C | 99 | 0 | 0 | 0 | 0 | 0
CC(C)Cn1c(=S)[nH]c2cc(Cl)ccc21 | 0 | 0 | 0 | 0 | 0 | 0
SMILES | Lmaj promast | APP transl inh | BaF3 parental | b-catenin transl | MT stabilizer | Ba/F3 V617F tox
Cn1ccc(=S)c2ccccc21 | 88 | 0 | 0 | 0 | 0 | 0
CCCCNC(=O)c1ccc(SCC(=O)N(CC)CC)c([N+](=O)[O-])c1 | 0 | 0 | 0 | 0 | - | 0
O=C(O)c1ccc2c(c1)SC1=NS(=O)(=O)CCN12 | - | - | 0 | 0 | - | 0
Cc1nc(CC(=O)c2ccc(O)c(C)c2O)cs1 | - | - | 0 | 0 | - | 0
COCC1CCN(C(=O)CCc2nnc(CCCCc3ccccc3)o2)CC1 | 0 | 0 | 0 | 0 | 0 | 0
CN(C)C(=O)COC(=O)/C=C/c1ccccc1[N+](=O)[O-] | 0 | 0 | 0 | - | 0 | 0
c1ccc(-c2nc(N3CCCCCC3)c3ccccc3n2)nc1 | 101 | 0 | 0 | 0 | 0 | 0
O=C(N/N=C/c1ccc(-c2cccc([N+](=O)[O-])c2)o1)c1ccccc1O | 93 | 0 | 0 | 0 | 0 | 0
COc1ccc(N2C(=O)C(Cl)=C(Nc3ccccc3O)C2=O)cc1 | 98 | 0 | 0 | 0 | 0 | 0
COc1cc(CNC23CC4CC(CC(C4)C2)C3)ccc1OCc1ccccc1 | 79 | 0 | 0 | 0 | 0 | 0
